Source: ChEMBL document CHEMBL3867447, “Cytotoxic 14-Membered Macrolides from a Mangrove-Derived Endophytic Fungus, Pestalotiopsis microspora” (J Nat Prod, 2016)

Key:
[1] = Cytotoxicity against mouse L5178Y cells by MTT assay; format: functional, cell-based
How it was run: (§1)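 MTT assay on mouse lymphoma L5178Y and human ovarian cancer A2780 cells, as in the earlier reports the paper cites. Positive controls were kahalalide F for L5178Y and cisplatin for A2780. Negative control was medium with 0.1% DMSO. Results are given as IC50 in μM.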

[2] = Cytotoxicity against human A2780 cells by MTT assay; format: functional, cell-based; how it was run: as §1

Row | SMILES | IC50 [1] [µM] | IC50 [2] [µM]
1 | C[C@H]1CCC/C=C\[C@H](O)[C@H]2O[C@H]2[C@H](O)/C=C/C(=O)O1 | > 50 | > 50
2 | C[C@H]1CCC[C@@H](O)/C=C/C=C\C(=O)CCC(=O)O1 | > 50 | 36
3 | C[C@H]1CCC[C@@H](O)/C=C/C=C\[C@@H](O)/C=C/C(=O)O1 | 3.9 | 12
4 | C[C@H]1CCCCC[C@H](O)CC[C@H](O)/C=C/C(=O)O1 | 39 | > 50
5 | CO[C@H]1/C=C\CCC[C@H](C)OC(=O)/C=C/[C@@H](O)/C=C\1 | 0.7 | 28
6 | C[C@H]1CCC/C=C/[C@H](O)[C@H]2O[C@H]2[C@H](O)/C=C/C(=O)O1 | > 50 | > 50
7 | C[C@H]1CCC/C=C/[C@H](O)/C=C\[C@H](O)/C=C/C(=O)O1 | 21 | > 50
8 | C[C@H]1CCC/C=C\[C@H](O)/C=C\[C@H](O)/C=C/C(=O)O1 | 21 | 43
9 | CO[C@H]1/C=C/C=C\C(=O)CCC(=O)O[C@@H](C)CCC1 | 11 | > 50
10 | CO[C@H]1/C=C\CCC[C@H](C)OC(=O)CCC(=O)/C=C\1 | 5.6 | > 50
11 | C[C@H]1CCC[C@@H](O)/C=C/C=C\[C@H](O)/C=C/C(=O)O1 | 3.4 | 1.2
12 | C/C=C1\NC(=O)[C@H](Cc2ccccc2)NC(=O)[C@H](C(C)C)NC(=O)[C@@H]([C@@H](C)CC)NC(=O)[C@@H](NC(=O)[C@H](NC(=O)[C@H](CCCN)NC(=O)[C@H]2CCCN2C(=O)[C@@H](NC(=O)[C@H](NC(=O)[C@@H](NC(=O)[C@@H](NC(=O)CCCC(C)C)C(C)C)[C@@H](C)O)C(C)C)C(C)C)[C@@H](C)CC)[C@@H](C)OC(=O)[C@H](C(C)C)NC1=O | 4.3 | 
